Test results as given in ChEMBL document CHEMBL4715780, “Biological evaluation of tetracationic compounds based on two 1,4-diazabicyclo[2.2.2]octane moieties connected by different linkers” (Bioorg Med Chem, 2016).

Columns and labels:
Enterococcus faecalis = experiment: Antibacterial activity against Enterococcus faecalis ATCC 51299 assessed as bacterial growth inhibition by CLSI protocol based serial microdilution method; type: functional
Citrobacter freundii [1] = experiment: Antibacterial activity against Citrobacter freundii ATCC 8090 assessed as concentration required to inhibit visible growth by CLSI protocol based serial microdilution method; type: functional
Citrobacter freundii [2] = experiment: Antibacterial activity against Citrobacter freundii ATCC 8090 assessed as bacterial growth inhibition by CLSI protocol based serial microdilution method; type: functional
Proteus vulgaris = experiment: Antibacterial activity against Proteus vulgaris ATCC 6380 assessed as concentration required to inhibit visible growth by CLSI protocol based serial microdilution method; type: functional
Staphylococcus aureus [3] = experiment: Antibacterial activity against methicillin-resistant Staphylococcus aureus CEMTC 707 assessed as concentration required to inhibit visible growth by CLSI protocol based serial microdilution method; type: functional
Staphylococcus aureus [4] = experiment: Antibacterial activity against methicillin-resistant Staphylococcus aureus CEMTC 1732 assessed as concentration required to inhibit visible growth by CLSI protocol based serial microdilution method; type: functional
Staphylococcus aureus [5] = experiment: Antibacterial activity against methicillin-resistant Staphylococcus aureus CEMTC 1733 assessed as concentration required to inhibit visible growth by CLSI protocol based serial microdilution method; type: functional
Staphylococcus aureus [6] = experiment: Antibacterial activity against methicillin-resistant Staphylococcus aureus CEMTC 1850 assessed as concentration required to inhibit visible growth by CLSI protocol based serial microdilution method; type: functional
Pseudomonas aeruginosa [7] = experiment: Bactericidal activity against Pseudomonas aeruginosa ATCC 9027 assessed as colony forming unit at 10 ug/ml measured at 2 hrs by time kill assay (reference value: 3.6 x 10^5 CFU/ml); type: functional; conditions: dose 10 µg/ml
Method in brief: (§1)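 Overnight Pseudomonas aeruginosa culture adjusted in Mueller–Hinton broth to about 2.5 × 10⁵ CFU/mL. Compound added at 2.5, 5 or 10 µg/mL, then incubated at 37 °C with shaking (580 rpm) for 22 h. Viable colonies counted on plates at 2, 4, 6, 8 and 22 h. Quantification limit 100 CFU/mL; triplicate.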

Pseudomonas aeruginosa [8] = experiment: Bactericidal activity against Pseudomonas aeruginosa ATCC 9027 assessed as colony forming unit at 10 ug/ml measured at 6 hrs by time kill assay (reference value: 10^8 CFU/ml); type: functional; conditions: dose 10 µg/ml; method in brief: as §1
Pseudomonas aeruginosa [9] = experiment: Bactericidal activity against Pseudomonas aeruginosa ATCC 9027 assessed as colony forming unit at 5 ug/ml measured at 8 hrs by time kill assay (reference value: 2.7 x 10^8 CFU/ml); type: functional; conditions: dose 5 µg/ml; method in brief: as §1
Pseudomonas aeruginosa [10] = experiment: Bactericidal activity against Pseudomonas aeruginosa ATCC 9027 assessed as colony forming unit at 5 ug/ml measured at 22 hrs by time kill assay (reference value: 1.7 x 10^9 CFU/ml); type: functional; conditions: dose 5 µg/ml; method in brief: as §1
Pseudomonas aeruginosa [11] = experiment: Bactericidal activity against Pseudomonas aeruginosa ATCC 9027 assessed as reduction in colony forming unit at 10 ug/ml measured at 2 hrs by time kill assay relative to control; type: functional; design: scale not given: the % may be the effect or the level left; conditions: dose 10 µg/ml; method in brief: as §1
Pseudomonas aeruginosa [12] = experiment: Bactericidal activity against Pseudomonas aeruginosa ATCC 9027 assessed as reduction in colony forming unit at 10 ug/ml measured at 8 hrs by time kill assay relative to control; type: functional; design: scale not given: the % may be the effect or the level left; conditions: dose 10 µg/ml; method in brief: as §1
Pseudomonas aeruginosa [13] = experiment: Bactericidal activity against Pseudomonas aeruginosa ATCC 9027 assessed as reduction in colony forming unit at 5 ug/ml measured at 2 hrs by time kill assay relative to control; type: functional; design: scale not given: the % may be the effect or the level left; conditions: dose 5 µg/ml; method in brief: as §1
Pseudomonas aeruginosa [14] = experiment: Bactericidal activity against Pseudomonas aeruginosa ATCC 9027 assessed as reduction in colony forming unit at 5 ug/ml measured at 22 hrs by time kill assay relative to control; type: functional; design: scale not given: the % may be the effect or the level left; conditions: dose 5 µg/ml; method in brief: as §1
Pseudomonas aeruginosa [15] = experiment: Bactericidal activity against Pseudomonas aeruginosa ATCC 9027 assessed as reduction in colony forming unit at 2.5 ug/ml measured at 2 hrs by time kill assay relative to control; type: functional; design: scale not given: the % may be the effect or the level left; conditions: dose 2.5 µg/ml; method in brief: as §1
Pseudomonas aeruginosa [16] = experiment: Bactericidal activity against Pseudomonas aeruginosa ATCC 9027 assessed as reduction in colony forming unit at 2.5 ug/ml measured at 6 hrs by time kill assay relative to control; type: functional; design: scale not given: the % may be the effect or the level left; conditions: dose 2.5 µg/ml; method in brief: as §1
Pseudomonas aeruginosa [17] = experiment: Bactericidal activity against Pseudomonas aeruginosa ATCC 9027 assessed as reduction in colony forming unit at 2.5 ug/ml measured at 8 hrs by time kill assay relative to control; type: functional; design: scale not given: the % may be the effect or the level left; conditions: dose 2.5 µg/ml; method in brief: as §1
Pseudomonas aeruginosa [18] = experiment: Bactericidal activity against Pseudomonas aeruginosa ATCC 9027 assessed as reduction in colony forming unit at 2.5 ug/ml measured at 22 hrs by time kill assay relative to control; type: functional; design: scale not given: the % may be the effect or the level left; conditions: dose 2.5 µg/ml; method in brief: as §1
Staphylococcus aureus [19] = experiment: Bactericidal activity against […] Staphylococcus aureus ATCC 25923 assessed as colony forming unit at 2.5 ug/ml measured at 4 hrs by time kill assay (reference value: 7.8 x 10^6 CFU/ml); type: functional; conditions: dose 2.5 µg/ml
Method in brief: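 S. aureus overnight culture was adjusted in MHB to ~8 × 10⁵ CFU/mL. Compound was added and the mixture incubated at 37 °C with shaking (580 rpm) for 22 h. Aliquots were plated for colony counts at 2, 4, 6, 8 and 22 h, with a quantification limit of 100 CFU/mL. Runs were done in triplicate.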

[20] = Cytotoxicity against human MCF7 cells assessed as reduction in cell viability measured after 24 hrs by MTT assay; type: cell-based
Method in brief: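 HEK293T or MCF-7 cells in IMDM with 10% FBS, seeded at 20,000 per well and grown overnight. Compounds at […] in fresh medium for 24 h at 37 °C, 5% CO₂. MTT then added for 4 h, precipitate dissolved overnight in SDS-HCl, absorbance read at 570 nm. Viability expressed relative to untreated cells, giving CC₅₀. Duplicate wells, at least two independent repeats.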

[21] = Selectivity index, ratio of CC50 for HEK293T cells assessed as reduction in cell viability measured after 24 hrs by MTT assay to MIC for Enterococcus faecalis ATCC 51299 assessed as bacterial growth inhibition by CLSI protocol based serial microdilution method; type: toxicity; conditions: human, read-out: Selectivity Index
[22] = Selectivity index, ratio of CC50 for HEK293T cells assessed as reduction in cell viability measured after 24 hrs by MTT assay to MIC for Citrobacter freundii ATCC 8090 assessed as bacterial growth inhibition by CLSI protocol based serial microdilution method; type: toxicity; conditions: human, read-out: Selectivity Index
[23] = Selectivity index, ratio of CC50 for HEK293T cells assessed as reduction in cell viability measured after 24 hrs by MTT assay to MIC for Proteus vulgaris ATCC 6380 assessed as bacterial growth inhibition by CLSI protocol based serial microdilution method; type: toxicity; conditions: human, read-out: Selectivity Index
Influenza A virus = experiment: Antiviral activity against Influenza A virus (A/Puerto Rico/8/34 (H1N1) infected in MDCK cells assessed as decrease in viral titer preincubated for 1 hr followed by viral infection and cultivated for 48 hrs followed by supernatant transferred to chicken erythrocyte for 1 hr followed by measuring ability to cause positive hemagglutination; type: functional, organism-based; conditions: A/Puerto Rico/8/1934(H1N1)
Method in brief: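 MDCK monolayers in MEM were pre-incubated with compound for 1 h at 37 °C, then infected with 10-fold virus dilutions (10⁻¹–10⁻⁶) and held 48 h at 37 °C, 5% CO₂. Supernatant was mixed with an equal volume of 1% chicken erythrocytes, 60 min at room temperature. Titre was taken from the highest dilution giving full agglutination (log₁₀ EID₅₀). Triplicate per concentration.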

[24] = Selectivity index, ratio of CC50 for HEK293T cells assessed as reduction in cell viability measured after 24 hrs by MTT assay to MIC for Salmonella enterica ATCC 14028 assessed as bacterial growth inhibition by CLSI protocol based serial microdilution method; type: toxicity; conditions: human, read-out: Selectivity Index

| SMILES | MIC (Enterococcus faecalis) [µg/mL] | MBC (Citrobacter freundii [1]) [µg/mL] | MIC (Citrobacter freundii [2]) [µg/mL] | MBC (Proteus vulgaris) [µg/mL] | MBC (Staphylococcus aureus [3]) [µg/mL] | MBC (Staphylococcus aureus [4]) [µg/mL] | MBC (Staphylococcus aureus [5]) [µg/mL] | MBC (Staphylococcus aureus [6]) [µg/mL] | Activity (Pseudomonas aeruginosa [7]) [CFU/ml] | Activity (Pseudomonas aeruginosa [8]) [CFU/ml] | Activity (Pseudomonas aeruginosa [9]) [CFU/ml] | Activity (Pseudomonas aeruginosa [10]) [CFU/ml] | Activity (Pseudomonas aeruginosa [11]) | Activity (Pseudomonas aeruginosa [12]) | Activity (Pseudomonas aeruginosa [13]) | Activity (Pseudomonas aeruginosa [14]) | Activity (Pseudomonas aeruginosa [15]) | Activity (Pseudomonas aeruginosa [16]) | Activity (Pseudomonas aeruginosa [17]) | Activity (Pseudomonas aeruginosa [18]) | further results |
| --- | --- | --- | --- | --- | --- | --- | --- | --- | --- | --- | --- | --- | --- | --- | --- | --- | --- | --- | --- | --- | --- |
| CCCCCCCCCCCC[N+]12CC[N+](CCC[N+]34CC[N+](CCCCCCCCCCCC)(CC3)CC4)(CC1)CC2 | 1.6 | 3.1 | 1.6 | > 100 | 1 | 1 | 1 | 1 | <100 | <100 | <100 | <100 | >=99.9% | >=99.9% | >=99.9% | >=99.9% | >=99.9% | >=99.9% | >=99.9% | >=99.9% | Activity (Staphylococcus aureus [19]): <100 CFU/ml; CC50 at 24 h [20]: 5 µg/mL; selectivity ratio at 24 h [21]: 4; selectivity ratio at 24 h [22]: 4; selectivity ratio at 24 h [23]: < 1; EC50 (Influenza A virus): 1.9 µg/mL; selectivity ratio at 24 h [24]: 4 |
| CCCCCCCCCCCC[N+]12CC[N+](Cc3ccccc3C[N+]34CC[N+](CCCCCCCCCCCC)(CC3)CC4)(CC1)CC2 | 0.8 | 1.6 | 1.6 | > 100 | 1 | 1 | 1 | 1 | <100 | <100 | <100 | <100 | ≥ 99.9% | >=99.9% | >=99.9% | >=99.9% | >=90% | >=99.9% | >=99.9% | >=99.9% | Activity (Staphylococcus aureus [19]): <100 CFU/ml; CC50 at 24 h [20]: 4 µg/mL; selectivity ratio at 24 h [21]: 5; selectivity ratio at 24 h [22]: 3; selectivity ratio at 24 h [23]: < 1; EC50 (Influenza A virus): 1 µg/mL; selectivity ratio at 24 h [24]: 3 |
